{
  "source": "ChEMBL document CHEMBL2346548",
  "about": "“Design, synthesis, and structure-activity relationship studies of tryptanthrins as antitubercular agents” (J Nat Prod, 2013)",
  "key": {"[1]": {"assay": "Tmax in C57BL/6 mouse at 40 mg/kg, po formulated in 20% DMSODMSO, 20% PEG400, 60% (30% HP-beta-CD in water)", "assay_type": "ADME, organism-based", "design": "dose 40 mg/kg, route oral", "details": "in vivo", "outline": "(§1)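 Female C57BL/6 mice, single 40 mg/kg oral gavage; three mice per time point; plasma at 30 min to 24 h, LC-MS; noncompartmental parameters reported as means.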"}, "[2]": {"assay": "Cmax in C57BL/6 mouse at 40 mg/kg, po formulated in 0.1% SLS", "assay_type": "ADME, organism-based", "design": "dose 40 mg/kg, route oral", "details": "in vivo", "outline": "as §1"}, "[3]": {"assay": "Clearance in Sprague-Dawley rat at 5 mg/kg, iv", "assay_type": "ADME, organism-based", "design": "dose 5 mg/kg, route intravenous", "details": "in vivo", "outline": "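Male Sprague-Dawley rats (n = 3), single 5 mg/kg iv dose as solution in PEG300/DMSO 50:50; plasma sampled 0.083–24 h, LC-MS bioanalysis; noncompartmental analysis, means.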"}, "[4]": {"target": "CYP3A4 (Homo sapiens, UniProt P08684)", "sequence (P08684 whole entry)": "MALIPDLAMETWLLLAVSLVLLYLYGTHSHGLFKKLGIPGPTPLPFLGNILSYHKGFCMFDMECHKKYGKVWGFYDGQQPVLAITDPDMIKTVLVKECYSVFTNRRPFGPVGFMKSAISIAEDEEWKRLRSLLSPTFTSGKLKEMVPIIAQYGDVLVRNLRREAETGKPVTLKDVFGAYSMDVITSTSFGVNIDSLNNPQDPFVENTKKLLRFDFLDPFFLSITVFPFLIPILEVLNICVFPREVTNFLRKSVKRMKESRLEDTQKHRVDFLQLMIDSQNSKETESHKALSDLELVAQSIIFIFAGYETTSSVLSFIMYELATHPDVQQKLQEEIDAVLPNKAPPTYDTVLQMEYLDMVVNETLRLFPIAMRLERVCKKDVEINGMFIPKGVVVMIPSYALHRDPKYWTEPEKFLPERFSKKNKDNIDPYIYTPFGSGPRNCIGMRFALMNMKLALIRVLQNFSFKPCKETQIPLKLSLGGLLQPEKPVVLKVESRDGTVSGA", "assay": "Inhibition of human recombinant CYP3A4 at 10 uM incubated for 30 mins at 37 degC using 7-benzyloxy-4-(trifluoromethyl)coumarin substrate", "assay_type": "ADME", "details": "recombinant CYP3A4, probe 7-benzyloxy-4-(trifluoromethyl)coumarin"}, "[5]": {"assay": "Permeability across basolateral to apical side in human Caco2 cells incubated for 1 hr at 37 degC by HPLC-MS/MS method", "assay_type": "ADME, cell-based", "details": "Caco-2"}, "[6]": {"assay": "Solubility in simulated gastric fluid at pH 1.5 by HPLC method", "assay_type": "physicochemical", "outline": "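Compound at 200 μM final in 2% DMSO in simulated gastric fluid, shaken 24 h at room temperature; HPLC-photodiode array detection at 230 nm; duplicate means.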"}, "[7]": {"assay": "Solubility in simulated intestinal fluid at pH 7.6 by HPLC method", "assay_type": "physicochemical", "outline": "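Simulated intestinal fluid medium; each analogue 200 μM final in 2% DMSO, shaken 24 h at room temperature, then HPLC with photodiode array read at 230 nm; duplicate, means given.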"}, "[8]": {"tested_on": "Mycobacterium tuberculosis", "assay": "Antitubercular activity against Mycobacterium tuberculosis Erdman ATCC 35801 infected in C57BL/6 mouse assessed as viable bacterial load in lung at 200 mg/kg twice daily through gavage 5 days per week for 4 weeks starting on 10th day post-infection (reference value: 6.49 +/- 0.10 log10CFU/lung)", "assay_type": "functional"}, "[9]": {"tested_on": "Mycobacterium tuberculosis", "assay": "Antitubercular activity against Mycobacterium tuberculosis Erdman ATCC 35801 infected in C57BL/6 mouse assessed as viable bacterial load in lung at 200 mg/kg/day through gavage 5 days per week for 4 weeks starting on 10th day post-infection (reference value: 6.49 +/- 0.10 log10CFU/lung)", "assay_type": "functional"}, "[10]": {"tested_on": "Salmonella typhimurium", "assay": "Mutagenicity in Salmonella typhimurium TA100 assessed as mean revertant colonies at 0.25 to 240 ug/well in presence of rat liver S9 fraction", "assay_type": "toxicity, organism-based", "details": "salmonella enterica subsp. enterica serovar typhimurium", "outline": "(§2)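 MicroAmes: strains preincubated with or without Aroclor-induced rat liver S9, duplicate wells, six concentrations 0.25–250 μg equivalents/well; DMSO vehicle, 4-nitroquinoline-N-oxide (−S9) and 2-aminoanthracene (+S9) positive controls; revertant colonies counted; cytotoxicity noted as reduced revertants or background lawn; precipitation recorded.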"}, "[11]": {"tested_on": "Salmonella typhimurium", "assay": "Mutagenicity in Salmonella typhimurium TA100 assessed as mean revertant colonies at 0.25 to 240 ug/well in absence of rat liver S9 fraction", "assay_type": "toxicity, organism-based", "details": "salmonella enterica subsp. enterica serovar typhimurium", "outline": "as §2"}, "[12]": {"tested_on": "Salmonella typhimurium", "assay": "Mutagenicity in Salmonella typhimurium TA98 assessed as mean revertant colonies at 0.25 to 240 ug/well in absence of rat liver S9 fraction", "assay_type": "toxicity, organism-based", "details": "salmonella enterica subsp. enterica serovar typhimurium", "outline": "as §2"}},
  "data": [
    {"smiles": "O=C1C2=Nc3ccccc3CN2c2ccc(Cl)cc21", "values": [
      {"measurement": "Tmax", "setting": "[1]", "result": 1.5, "unit": "h"},
      {"measurement": "Cmax", "setting": "[2]", "result": 197, "unit": "ng/mL"},
      {"measurement": "clearance", "setting": "[3]", "result": 92.8, "unit": "mL/min/kg"},
      {"measurement": "inhibition at 0.5 h, 10 µM", "setting": "[4]", "result": 1, "unit": "%"},
      {"measurement": "Papp B→A at 1 h", "setting": "[5]", "result": 20.8, "unit": "×10⁻⁶ cm/s"},
      {"measurement": "solubility", "setting": "[6]", "result": 79.2, "unit": "µM"},
      {"measurement": "solubility", "setting": "[7]", "result": 19.3, "unit": "µM"},
      {"measurement": "log10cfu", "setting": "[8]", "result": 6.64},
      {"measurement": "log10cfu", "setting": "[9]", "result": 6.58},
      {"measurement": "Activity", "setting": "[10]", "result": "Non-toxic"},
      {"measurement": "Activity", "setting": "[11]", "result": "Non-toxic"},
      {"measurement": "Activity", "setting": "[12]", "result": "Non-toxic"}
    ]}
  ]
}
